{"data": "Results of several laboratories", "organism": "Plasmodium falciparum", "read-out": "parasite growth", "note": "Protocols differ between the studies behind these lines."}
{"SMILES": "CNCC[C@H](Oc1cccc2ccccc12)c1cccs1", "technique": "SYBR Green", "strain": "3D7", "notes": "blood stage", "IC50": "233 nM"}
{"SMILES": "CC1=C(C)/C(=C/c2[nH]c(Cc3ccc(OC(F)(F)F)cc3)cc2Cc2ccc(OC(F)(F)F)cc2)N=C1c1ccc[nH]1", "technique": "SYBR Green", "strain": "D6", "time": "72 h", "notes": "blood stage", "IC50": "1300 nM"}
{"SMILES": "CO[C@H]1C[C@H](O[C@@H]2/C(C)=C/C[C@@H]3C[C@@H](C[C@]4(CC[C@H](C)[C@@H](C5CCCCC5)O4)O3)OC(=O)[C@@H]3C=C(C)/C(=N/O)[C@H]4OC/C(=C\\C=C\\[C@@H]2C)[C@]43O)O[C@@H](C)[C@@H]1O", "technique": "SYBR Green", "strain": "3D7", "notes": "blood stage", "IC50": "553 nM"}
{"SMILES": "Cc1[nH]c(/C=C2\\N=C(c3ccc[nH]3)C3=C2OCCO3)cc1Cc1ccc(OC(F)(F)F)cc1", "technique": "SYBR Green", "strain": "D6", "time": "72 h", "notes": "blood stage", "IC50": "30.3 nM"}
{"SMILES": "CCCCCCOc1ccc2c(=O)c3c([nH]c2c1)CCCC3", "technique": "SYBR Green", "strain": "D6", "time": "72 h", "notes": "blood stage", "IC50": "0.447 nM"}
{"SMILES": "Cc1[nH]c(/C=C2\\N=C(c3ccc[nH]3)C=C2OCc2ccccc2)cc1Cc1ccc(OC(F)(F)F)cc1", "technique": "SYBR Green", "strain": "D6", "time": "72 h", "notes": "blood stage", "IC50": "9.63 nM"}
{"SMILES": "N=C(CC(O)c1nc2ccccc2c2ccccc12)Nc1ccc(F)cc1 (stereo not shown)", "technique": "ELISA", "strain": "3D7", "time": "72 h", "notes": "blood stage", "IC50": "123 nM"}
{"SMILES": "COc1ccc2cc1Oc1ccc(cc1)C[C@H]1c3c(cc4c(c3Oc3cc5c(cc3OC)CCN(C)[C@@H]5C2)OCO4)CCN1C", "technique": "SYBR Green", "strain": "3D7", "notes": "blood stage", "IC50": "664 nM"}
{"SMILES": "N=C(CC(O)c1nc2cc(F)ccc2c2ccc(F)cc12)Nc1ccc(F)cc1 (stereo not shown)", "technique": "ELISA", "strain": "3D7", "time": "72 h", "notes": "blood stage", "IC50": "407 nM"}
{"SMILES": "CC[C@H](CC[C@@H](C)[C@H]1CC[C@H]2[C@@H]3CC=C4C[C@@H](O)CC[C@]4(C)[C@H]3CC[C@]12C)C(C)C", "technique": "SYBR Green", "strain": "3D7", "time": "48 h", "notes": "blood stage", "IC50": "9.29 µg/mL"}
{"SMILES": "CCC1=C(CC)/C(=C/c2cc(Cc3ccc(OC(F)(F)F)cc3)c(C)[nH]2)N=C1c1ccc[nH]1", "technique": "SYBR Green", "strain": "D6", "time": "72 h", "notes": "blood stage", "IC50": "265 nM"}
{"SMILES": "N=C(CC(O)c1nc2ccccc2c2ccc(Cl)cc12)Nc1ccc(F)cc1 (stereo not shown)", "technique": "ELISA", "strain": "DD2", "time": "72 h", "notes": "drug-resistant strain, blood stage", "IC50": "49.9 nM"}
{"SMILES": "COC1=CC(c2ccc[nH]2)=N/C1=C\\c1[nH]c(C(=O)O)cc1Cc1ccc(OC(F)(F)F)cc1", "technique": "SYBR Green", "strain": "D6", "time": "72 h", "notes": "blood stage", "IC50": "> 2500 nM"}
{"SMILES": "N=C(CC(O)c1cc2c(F)cc(F)cc2c2cc(C(F)(F)F)ccc12)Nc1ccc(F)c(F)c1 (stereo not shown)", "technique": "ELISA", "strain": "3D7", "time": "72 h", "notes": "blood stage", "IC50": "7.2 nM"}
{"SMILES": "Cc1ccc(N(c2ccc(NC(=O)CN(C)c3ccccc3N3CCCC3=O)cc2)C(C)C)cc1", "technique": "SYBR Green", "strain": "DD2", "notes": "blood stage", "IC50": "2.74 nM"}
{"SMILES": "CO[C@H]1/C=C/O[C@@]2(C)Oc3c(C)c(O)c4c(O)c(c(/C=N/N5CCN(C)CC5)c(O)c4c3C2=O)NC(=O)/C(C)=C\\C=C\\[C@H](C)[C@H](O)[C@@H](C)[C@@H](O)[C@@H](C)[C@H](OC(C)=O)[C@@H]1C", "strain": "NF54", "notes": "blood stage", "IC50": "900 nM"}
{"SMILES": "N=C(CC(O)c1cc2cccnc2c2cccnc12)Nc1ccc(F)cc1 (stereo not shown)", "technique": "ELISA", "strain": "3D7", "time": "72 h", "notes": "blood stage", "IC50": "3200 nM"}
{"SMILES": "CCN(CC)CCCC(C)Nc1ccnc2cc(Cl)ccc12 (stereo not shown)", "strain": "NF54", "notes": "blood stage", "IC50": "11.7 nM"}
{"SMILES": "COC1=CC(c2ccc[nH]2)=N/C1=C\\c1[nH]c(Cc2ccc(OC(F)(F)F)cc2)cc1Cc1ccc(OC(F)(F)F)cc1", "technique": "SYBR Green", "strain": "D6", "time": "72 h", "notes": "blood stage", "IC50": "25.2 nM"}
{"SMILES": "N=C(CC(O)c1nc2ccccc2c2ccc(Br)cc12)Nc1ccc(F)cc1 (stereo not shown)", "technique": "ELISA", "strain": "DD2", "time": "72 h", "notes": "drug-resistant strain, blood stage", "IC50": "46.3 nM"}
{"SMILES": "CCCCCCCCNC(C)C(O)c1ccc(SC(C)C)cc1 (stereo not shown)", "strain": "NF54", "notes": "blood stage", "IC50": "72.6 nM"}
{"SMILES": "CC1=C(C)/C(=C/c2cc(-c3ccc(OC(F)(F)F)cc3)c(C)[nH]2)N=C1c1ccc[nH]1", "technique": "SYBR Green", "strain": "D6", "time": "72 h", "notes": "blood stage", "IC50": "> 2500 nM"}
